Test results: ChEMBL document CHEMBL2311491, “Development of new cyclic plasmin inhibitors with excellent potency and selectivity” (J Med Chem, 2013)

Columns and labels:
[1] = target: Cytochrome P450 2C9 (Homo sapiens, UniProt P11712); test: Inhibition of human recombinant CYP2C9 expressed in Trichoplusia ni BTI-TN-5B1-4 cells preincubated for 15 mins measured after 45 mins by spectrofluorimetry; format: ADME, cell-based
[2] = target: Cytochrome P450 2D6 (Homo sapiens, UniProt P10635); test: Inhibition of human recombinant CYP2D6 expressed in Trichoplusia ni BTI-TN-5B1-4 cells preincubated for 15 mins measured after 45 mins by spectrofluorimetry; format: ADME, cell-based
[3] = target: Cytochrome P450 3A4 (Homo sapiens, UniProt P08684); test: Inhibition of human recombinant CYP3A4 expressed in Trichoplusia ni BTI-TN-5B1-4 cells preincubated for 15 mins measured after 30 mins by spectrofluorimetry; format: ADME, cell-based
[4] = Metabolic stability in human liver microsomes assessed as degradation after 60 mins; format: ADME, Microsome; details: read-out: Drug degradation
[5] = Fraction unbound in human plasma; format: ADME, cell-free
[6] = target: L-type Ca channel, phenylalkylamine site (Rattus norvegicus, UniProt P22002+P27732+Q02485); test: Displacement of [3H](-)-desmethoxyverapamil from wistar rat Ca channel L-type phenylalkylamine receptor at 10 uM; details: probe [3H](-)-desmethoxyverapamil
Method in brief: (§1)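 Radioligand binding to the ion channel with test compound at 10 μM. Result expressed as % binding; negative values are read as no binding. Assays run by a contract laboratory.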

[7] = target: L-type Ca channel, dihydropyridine site (Rattus norvegicus, UniProt P22002+P27732+Q02485); test: Displacement of [3H]nitrendipine from wistar rat Ca channel L-type dihydropyridine receptor at 10 uM; details: probe [3H]nitrendipine; method in brief: as §1
[8] = target: L-type Ca channel, benzothiazepine site (Rattus norvegicus, UniProt P22002+P27732+Q02485); test: Displacement of [3H]diltiazem from wistar rat Ca channel L-type benzothiazepine receptor at 10 uM; details: probe [3H]diltiazem; method in brief: as §1
[9] = species on record: Rattus norvegicus; test: Displacement of [3H]batrachotoxinin from wistar rat Na channel at 10 uM
Method in brief: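 Single-point radioligand binding screen at 10 μM test compound, run by a contract lab under its own protocol. Read-out is percent binding, where negative values mean no binding.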

[10] = target: hERG (KCNH2) (Homo sapiens, UniProt Q12809); test: Displacement of [3H]astemizole from human ERG channel at 10 uM; details: probe [3H]astemizole; method in brief: as §1
[11] = system: Plasma; test: Anticoagulant activity in human plasma assessed as concentration required to thrombin time; format: functional
Method in brief: (§2)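 Clotting time measured in human plasma spiked with inhibitor. Value reported as EC200, the concentration that doubles the clotting time.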

[12] = system: Plasma; test: Anticoagulant activity in human plasma assessed as concentration required to activated partial thromboplastin time; format: functional; method in brief: as §2
[13] = system: Plasma; test: Anticoagulant activity in human plasma assessed as concentration required to prothrombin time; format: functional; method in brief: as §2
[14] = system: Plasma; test: Anticoagulant activity in human plasma assessed as tPA-induced fibrinolysis; format: functional; details: in the assay text read “Antifibrinolytic activity” for “Anticoagulant activity”
Method in brief: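 tPA-induced fibrinolysis in human plasma. Value reported as EC200, the inhibitor concentration that doubles the clot-to-lysis time.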

[15] = target: Serine protease 1 (Homo sapiens, UniProt P07477); test: Inhibition of human trypsin
[16] = target: Urokinase-type plasminogen activator (Homo sapiens, UniProt P00749); test: Inhibition of human uPA
[17] = target: Tissue-type plasminogen activator (Homo sapiens, UniProt P00750); test: Inhibition of human tPA
[18] = target: Coagulation factor IX (Homo sapiens, UniProt P00740); test: Inhibition of human FIXa
[19] = target: Coagulation factor XII (Homo sapiens, UniProt P00748); test: Inhibition of human FXIIa
[20] = target: Coagulation factor XI (Homo sapiens, UniProt P03951); test: Inhibition of human FXIa
[21] = target: Complement C1r subcomponent (Homo sapiens, UniProt P00736); test: Inhibition of human C1r
[22] = target: Complement C1s subcomponent (Homo sapiens, UniProt P09871); test: Inhibition of human C1s
[23] = target: Trypsin (Sus scrofa, UniProt P00761); test: Inhibition of pig trypsin using CH3SO2-D-Cha-Gly-Arg-pNA as substrate after 5 to 10 mins by micro plate reader analysis
[24] = target: Vitamin K-dependent protein C (Homo sapiens, UniProt P04070); test: Inhibition of human activated protein C using H-D-Lys(Cbz)-Pro-Arg-pNA as substrate after 5 to 10 mins by micro plate reader analysis
[25] = target: Prothrombin (Homo sapiens, UniProt P00734); test: Inhibition of human thrombin using CH3SO2-D-Cha-Gly-Arg-pNA as substrate after 5 to 10 mins by micro plate reader analysis
[26] = target: Kallikrein-1 (Homo sapiens, UniProt P06870); test: Inhibition of urinary kallikrein (unknown origin)
[27] = target: Coagulation factor X (Homo sapiens, UniProt P00742); test: Inhibition of human factor Xa using CH3OCO-D-Cha-Gly-Arg-pNA as substrate after 5 to 10 mins by micro plate reader analysis
[28] = Thermodynamic solubility of the compound in 0.9% saline; format: physicochemical; details: read-out: Therm_solubility
[29] = target: Cytochrome P450 1A2 (Homo sapiens) (UniProt P05177); test: Inhibition of human recombinant CYP1A2 expressed in Trichoplusia ni BTI-TN-5B1-4 cells preincubated for 15 mins measured after 45 mins by spectrofluorimetry
[30] = target: Cytochrome P450 2C19 (Homo sapiens) (UniProt P33261); test: Inhibition of human recombinant CYP2C19 expressed in Trichoplusia ni BTI-TN-5B1-4 cells preincubated for 15 mins measured after 30 mins by spectrofluorimetry
[31] = target: Plasma kallikrein (Homo sapiens, UniProt P03952); test: Inhibition of human plasma kallikrein using H-D-Pro-Phe-Arg-pNA as substrate after 5 to 10 mins by micro plate reader analysis
[32] = target: Plasminogen (Homo sapiens, UniProt P00747); test: Inhibition of human plasmin protease domain using Tos-Gly-Pro-Lys-pNA as substrate by micro plate reader analysis

Chain of Serine protease 1 (P07477 whole entry): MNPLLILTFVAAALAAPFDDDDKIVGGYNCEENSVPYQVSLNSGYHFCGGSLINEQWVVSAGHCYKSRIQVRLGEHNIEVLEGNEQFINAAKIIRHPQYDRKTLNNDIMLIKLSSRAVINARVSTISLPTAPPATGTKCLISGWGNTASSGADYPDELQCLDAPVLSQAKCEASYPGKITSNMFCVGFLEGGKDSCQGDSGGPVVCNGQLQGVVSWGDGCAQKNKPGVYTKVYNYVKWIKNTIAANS
Chain of Coagulation factor X (P00742 41-179 limits assumed): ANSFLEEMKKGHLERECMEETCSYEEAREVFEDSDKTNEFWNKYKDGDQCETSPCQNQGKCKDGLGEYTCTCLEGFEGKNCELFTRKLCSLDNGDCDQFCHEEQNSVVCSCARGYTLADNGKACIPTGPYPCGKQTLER
Chain of Coagulation factor X (P00742 235-488 limits assumed): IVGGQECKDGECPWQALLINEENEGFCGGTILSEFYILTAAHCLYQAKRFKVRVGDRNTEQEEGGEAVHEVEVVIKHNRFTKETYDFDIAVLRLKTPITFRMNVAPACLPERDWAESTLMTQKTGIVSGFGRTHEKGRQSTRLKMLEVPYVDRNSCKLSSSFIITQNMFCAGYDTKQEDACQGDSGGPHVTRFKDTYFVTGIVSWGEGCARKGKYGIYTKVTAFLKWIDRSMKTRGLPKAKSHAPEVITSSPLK
Chain of Cytochrome P450 2C19 (Homo sapiens) (P33261 whole entry, looked up): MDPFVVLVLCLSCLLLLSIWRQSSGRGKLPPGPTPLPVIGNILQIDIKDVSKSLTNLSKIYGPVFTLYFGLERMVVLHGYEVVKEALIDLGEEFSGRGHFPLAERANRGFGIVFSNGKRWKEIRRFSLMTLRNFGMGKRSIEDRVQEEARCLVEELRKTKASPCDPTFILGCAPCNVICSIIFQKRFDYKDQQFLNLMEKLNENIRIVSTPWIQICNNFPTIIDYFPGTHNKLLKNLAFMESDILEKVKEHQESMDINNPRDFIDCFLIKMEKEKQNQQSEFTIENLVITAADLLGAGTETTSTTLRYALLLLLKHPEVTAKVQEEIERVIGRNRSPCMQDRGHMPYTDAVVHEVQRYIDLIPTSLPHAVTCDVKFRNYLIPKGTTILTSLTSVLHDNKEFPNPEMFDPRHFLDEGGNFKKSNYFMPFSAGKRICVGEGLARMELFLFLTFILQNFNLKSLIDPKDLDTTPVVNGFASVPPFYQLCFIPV
Chain of Cytochrome P450 3A4 (P08684 whole entry): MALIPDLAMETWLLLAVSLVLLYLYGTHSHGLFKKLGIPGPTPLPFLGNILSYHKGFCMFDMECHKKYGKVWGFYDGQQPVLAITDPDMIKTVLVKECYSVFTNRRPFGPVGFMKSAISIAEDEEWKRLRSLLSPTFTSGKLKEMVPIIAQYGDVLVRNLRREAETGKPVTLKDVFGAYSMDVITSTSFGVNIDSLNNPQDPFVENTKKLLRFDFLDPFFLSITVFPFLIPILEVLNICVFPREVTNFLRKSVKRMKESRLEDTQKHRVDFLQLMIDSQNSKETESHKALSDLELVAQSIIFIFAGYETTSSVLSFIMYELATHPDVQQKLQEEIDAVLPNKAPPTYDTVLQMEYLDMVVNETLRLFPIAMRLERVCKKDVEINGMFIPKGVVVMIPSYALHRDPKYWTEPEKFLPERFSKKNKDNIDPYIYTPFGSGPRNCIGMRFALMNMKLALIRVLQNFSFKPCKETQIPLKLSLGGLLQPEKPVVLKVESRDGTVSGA
Chain of Kallikrein-1 (P06870 whole entry): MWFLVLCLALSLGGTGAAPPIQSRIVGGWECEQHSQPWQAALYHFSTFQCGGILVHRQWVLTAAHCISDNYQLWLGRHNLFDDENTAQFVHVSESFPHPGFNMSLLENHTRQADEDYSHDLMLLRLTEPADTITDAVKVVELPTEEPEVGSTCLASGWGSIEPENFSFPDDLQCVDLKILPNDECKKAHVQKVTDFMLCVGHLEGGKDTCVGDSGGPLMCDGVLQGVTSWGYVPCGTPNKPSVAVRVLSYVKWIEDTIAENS
Chain of Coagulation factor XI (P03951 19-387 limits assumed): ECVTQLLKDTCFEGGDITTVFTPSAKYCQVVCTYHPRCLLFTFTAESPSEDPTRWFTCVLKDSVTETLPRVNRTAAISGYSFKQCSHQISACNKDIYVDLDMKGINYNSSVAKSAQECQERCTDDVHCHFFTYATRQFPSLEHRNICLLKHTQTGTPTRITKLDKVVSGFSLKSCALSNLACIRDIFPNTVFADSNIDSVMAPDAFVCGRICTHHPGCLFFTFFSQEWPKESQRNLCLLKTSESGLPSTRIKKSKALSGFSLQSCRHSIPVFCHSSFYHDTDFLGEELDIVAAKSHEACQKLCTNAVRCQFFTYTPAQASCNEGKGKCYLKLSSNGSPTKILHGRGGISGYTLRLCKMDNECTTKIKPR
Chain of Coagulation factor XI (P03951 388-625 limits assumed): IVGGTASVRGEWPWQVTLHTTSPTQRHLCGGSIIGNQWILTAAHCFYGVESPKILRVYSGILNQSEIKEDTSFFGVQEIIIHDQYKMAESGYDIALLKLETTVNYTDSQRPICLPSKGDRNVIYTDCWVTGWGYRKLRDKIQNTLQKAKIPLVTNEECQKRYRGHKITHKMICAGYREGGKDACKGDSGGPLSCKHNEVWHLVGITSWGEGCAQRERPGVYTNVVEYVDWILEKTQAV
Chain of Cytochrome P450 2D6 (P10635 whole entry): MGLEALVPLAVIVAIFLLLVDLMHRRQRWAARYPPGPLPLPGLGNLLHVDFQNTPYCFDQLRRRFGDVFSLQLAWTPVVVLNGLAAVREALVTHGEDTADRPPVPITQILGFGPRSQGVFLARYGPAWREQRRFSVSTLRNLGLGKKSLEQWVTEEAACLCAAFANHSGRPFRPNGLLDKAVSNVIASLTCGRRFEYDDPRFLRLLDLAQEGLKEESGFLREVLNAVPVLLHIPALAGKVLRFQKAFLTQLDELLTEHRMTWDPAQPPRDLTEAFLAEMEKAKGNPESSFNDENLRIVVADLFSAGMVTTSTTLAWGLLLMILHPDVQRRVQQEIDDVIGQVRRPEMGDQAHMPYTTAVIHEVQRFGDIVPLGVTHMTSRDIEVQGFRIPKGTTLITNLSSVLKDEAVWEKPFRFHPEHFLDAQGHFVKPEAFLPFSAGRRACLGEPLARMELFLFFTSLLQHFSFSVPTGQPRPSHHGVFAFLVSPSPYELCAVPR
Chain of Tissue-type plasminogen activator (P00750 whole entry): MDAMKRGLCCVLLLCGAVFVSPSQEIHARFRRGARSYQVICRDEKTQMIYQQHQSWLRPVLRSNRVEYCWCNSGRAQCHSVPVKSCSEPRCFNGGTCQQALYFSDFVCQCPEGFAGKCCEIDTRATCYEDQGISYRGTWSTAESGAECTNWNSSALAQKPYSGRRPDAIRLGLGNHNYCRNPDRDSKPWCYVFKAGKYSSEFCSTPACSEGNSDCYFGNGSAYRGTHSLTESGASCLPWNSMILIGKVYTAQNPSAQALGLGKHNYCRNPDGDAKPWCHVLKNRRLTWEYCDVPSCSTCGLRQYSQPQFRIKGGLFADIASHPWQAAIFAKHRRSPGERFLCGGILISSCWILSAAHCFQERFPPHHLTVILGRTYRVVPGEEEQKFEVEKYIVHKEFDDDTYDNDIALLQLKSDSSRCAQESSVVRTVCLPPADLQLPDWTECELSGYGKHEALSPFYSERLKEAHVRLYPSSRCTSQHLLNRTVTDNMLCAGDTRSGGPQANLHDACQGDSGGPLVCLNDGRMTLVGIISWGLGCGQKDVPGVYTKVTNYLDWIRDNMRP
Chain of Complement C1s subcomponent (P09871 16-437 limits assumed): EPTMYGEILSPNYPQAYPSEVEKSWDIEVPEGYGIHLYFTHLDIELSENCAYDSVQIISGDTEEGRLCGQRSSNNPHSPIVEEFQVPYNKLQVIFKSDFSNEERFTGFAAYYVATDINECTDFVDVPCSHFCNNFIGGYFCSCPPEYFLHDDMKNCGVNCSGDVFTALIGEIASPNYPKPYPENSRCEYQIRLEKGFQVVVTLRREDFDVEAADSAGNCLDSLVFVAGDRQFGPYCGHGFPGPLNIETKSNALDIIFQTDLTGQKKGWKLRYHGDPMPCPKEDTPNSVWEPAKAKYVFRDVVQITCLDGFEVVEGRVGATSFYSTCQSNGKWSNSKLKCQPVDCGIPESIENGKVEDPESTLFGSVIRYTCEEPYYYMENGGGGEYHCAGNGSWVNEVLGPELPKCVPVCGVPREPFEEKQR
Chain of Complement C1s subcomponent (P09871 438-688 limits assumed): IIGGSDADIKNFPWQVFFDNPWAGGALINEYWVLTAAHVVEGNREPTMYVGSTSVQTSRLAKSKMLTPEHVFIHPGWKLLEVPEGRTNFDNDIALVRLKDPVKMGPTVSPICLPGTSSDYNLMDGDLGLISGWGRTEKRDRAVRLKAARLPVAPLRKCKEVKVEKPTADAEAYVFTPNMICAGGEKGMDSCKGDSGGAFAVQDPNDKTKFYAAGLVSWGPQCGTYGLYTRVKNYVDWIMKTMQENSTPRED
Chain of Cytochrome P450 2C9 (P11712 whole entry): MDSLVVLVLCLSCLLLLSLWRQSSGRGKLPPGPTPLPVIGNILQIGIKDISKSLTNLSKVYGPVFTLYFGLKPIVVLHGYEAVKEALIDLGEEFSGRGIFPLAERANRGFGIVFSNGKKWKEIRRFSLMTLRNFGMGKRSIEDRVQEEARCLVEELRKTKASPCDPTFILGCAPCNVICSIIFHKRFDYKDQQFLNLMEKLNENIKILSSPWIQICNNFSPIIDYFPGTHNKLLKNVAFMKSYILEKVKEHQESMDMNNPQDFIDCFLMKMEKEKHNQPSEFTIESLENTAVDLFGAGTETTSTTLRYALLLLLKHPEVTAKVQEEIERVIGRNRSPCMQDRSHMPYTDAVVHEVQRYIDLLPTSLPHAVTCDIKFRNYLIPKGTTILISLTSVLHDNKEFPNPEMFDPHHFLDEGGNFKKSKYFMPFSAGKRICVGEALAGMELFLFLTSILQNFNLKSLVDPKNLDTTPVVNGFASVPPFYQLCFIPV

Structure (SMILES) | IC50 [1] | IC50 [2] | IC50 [3] | metabolised at 1 h [4] | fraction unbound [5] | inhibition at 10 µM [6] | inhibition at 10 µM [7] | inhibition at 10 µM [8] | inhibition [9] | inhibition at 10 µM [10] | EC200 [11] | EC200 [12] | EC200 [13] | EC200 [14] | Ki [15] | Ki [16] | Ki [17] | Ki [18] | Ki [19] | Ki [20] | also measured
N=C(N)c1ccc(CNC(=O)[C@@H]2Cc3ccc(cc3)NC(=O)CN3CCN(CC3)CC(=O)Nc3ccc(cc3)C[C@@H](NS(=O)(=O)Cc3ccccc3)C(=O)N2)cc1.O=C(O)C(F)(F)F | > 100 µM | > 40 µM | > 22 µM | 0% | 0.61 | 13% | -2% | 1% | -8% | 7% | >100 µM | >100 µM | >100 µM | 280 nM | 0.044 µM | 8.9 µM | > 100 µM | > 100 µM | > 100 µM | 4.7 µM | Ki [21]: > 50 µM; Ki [22]: > 100 µM; Ki [23]: 0.0626 µM; Ki [24]: > 25 µM; Ki [25]: 13.9 µM; Ki [26]: > 50 µM; Ki [27]: > 10 µM; solubility thermodynamic [28]: > 2000 µg/mL; IC50 [29]: > 10 µM; IC50 [30]: > 100 µM
N=C(N)c1ccc(CNC(=O)[C@@H]2Cc3ccc(cc3)NC(=O)CCN3CCN(CCC(=O)Nc4ccc(cc4)C[C@@H](NS(=O)(=O)Cc4ccccc4)C(=O)N2)CC3)cc1.O=C(O)C(F)(F)F | > 100 µM | > 10 µM | > 10 µM | 2% | 0.67 | 3% | -5% | -4% | 27% | 4% | >100 µM | >100 µM | >100 µM | 180 nM | 0.0084 µM | 6.5 µM | > 40 µM | > 5 µM | > 20 µM | 3.37 µM | Ki [21]: > 35 µM; Ki [22]: > 35 µM; Ki [23]: 0.0383 µM; Ki [24]: > 15 µM; Ki [25]: 26.4 µM; Ki [26]: 10 µM; Ki [31]: 1 µM; Ki [32]: 0.0002 µM; Ki [27]: 25 µM; solubility thermodynamic [28]: > 2000 µg/mL; IC50 [29]: > 100 µM; IC50 [30]: > 100 µM
